# This is a sample that favours compounds with a hit; in the whole collection about 2% have one here.
# Neddylation inh: cullin neddylation inhibition; P61081+Q13564; TR-FRET cullin neddylation, biochemical; calls only at 25 µM; actives 0.58% (n = 360,000); in the data active = inhibition above about 36%
# Target sequence (P61081 whole entry, looked up): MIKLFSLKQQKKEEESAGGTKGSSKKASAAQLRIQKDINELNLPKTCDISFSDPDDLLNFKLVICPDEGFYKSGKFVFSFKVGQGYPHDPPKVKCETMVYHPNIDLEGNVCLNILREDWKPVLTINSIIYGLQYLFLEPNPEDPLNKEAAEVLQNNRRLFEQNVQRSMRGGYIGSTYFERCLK
# Target sequence (Q13564 whole entry, looked up): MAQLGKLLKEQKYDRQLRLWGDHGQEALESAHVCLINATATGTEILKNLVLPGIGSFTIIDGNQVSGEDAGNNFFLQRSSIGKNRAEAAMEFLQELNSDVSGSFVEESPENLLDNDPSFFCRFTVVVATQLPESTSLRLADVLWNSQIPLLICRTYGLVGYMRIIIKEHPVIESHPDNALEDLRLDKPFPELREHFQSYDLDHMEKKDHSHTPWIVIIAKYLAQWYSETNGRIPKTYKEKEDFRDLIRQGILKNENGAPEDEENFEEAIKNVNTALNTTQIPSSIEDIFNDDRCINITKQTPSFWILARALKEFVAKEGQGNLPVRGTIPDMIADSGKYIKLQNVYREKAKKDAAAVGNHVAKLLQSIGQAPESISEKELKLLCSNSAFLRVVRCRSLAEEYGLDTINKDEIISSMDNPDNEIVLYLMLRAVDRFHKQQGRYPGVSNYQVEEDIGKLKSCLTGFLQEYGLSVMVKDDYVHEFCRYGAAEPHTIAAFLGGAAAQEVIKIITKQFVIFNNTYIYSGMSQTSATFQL
# NR2E3 ag-1: agonists of human nuclear receptor NR2E3; Q9Y5X4; GST-NR2E3/biotin-RetCOR TR-FRET, 1536-well; inhibition of corepressor binding, % at 4.78 µM; actives 0.12% (n = 320,000);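 active = percent inhibition above the cutoff of mean plus 3 SD of all tested compounds, set per screening campaign, cut at about 20% in these data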;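 note: 0% = DMSO wells and 100% = biotin wells as full block of FRET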
#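 Assay system: NR2E3–RetCOR corepressor complex. Quantity: 1.35 nM GST-NR2E3. Buffer or medium: pH 7.5 Tris-based buffer. Reagent: biotinylated RetCOR corepressor at 7 nM final. Schedule: 5 h at 4 °C. Detection: TR-FRET, emission read at 617 and 671 nm. Replicates: one well per compound, singlicate testing.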
# NR1D1 modulator: modulators of human Rev-erb alpha DNA binding; P20393; Rev-erbα–FITC-DNA binding, fluorescence polarization, 90 min; activity, % at 10 µM; actives 0.79% (n = 370,000); AID 1259318;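 active = activity above about 14%, limit read from the data; passing the limit was not always enough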;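 note: 0% = DMSO wells with 35 nM protein and 100% = DMSO wells with 750 nM protein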
# PG9 binder: small molecules binding HIV-1 gp120 antibody PG9; TR-FRET gp120-PG9 antibody binding; inhibition, % at 6.7 µM; actives 0.43% (n = 360,000); in the data active = inhibition above about 8.5%
# NR2E3 ag-2: agonists of human NR2E3 nuclear receptor. Q9Y5X4. AID 602229. inhibition of corepressor binding, % at 3.98 µM. CHO-S Gal4-NCOR/VP16-NR2E3 two-hybrid, luciferase. actives 0.35% (n = 360,000);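 active = inhibition above the mean of all tested compounds plus 3 SD, cut at about 70% in these data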;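 note: 0% = DMSO with NR2E3 transfected cells and 100% = cells lacking NR2E3 construct; higher means lower luciferase signal from less NR2E3 corepressor binding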
# Rev-erbA confirm: confirmation of modulators of human Rev-erb alpha DNA binding. shares compounds with NR1D1 modulator. Rev-erb alpha FITC-DNA binding, fluorescence polarization, 90 min. activation, % at 25 µM. actives 61% (n = 3,000). AID 1259319;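 active = activation at or above a set limit, or at least 3 SD above the negative control mean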;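 note: 0% = 35 nM protein with DMSO and 100% = 750 nM protein high control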
# RORg counter: affects RORgamma DNA binding in a Rev-erb alpha counter-screen. actives 8% (n = 910). purified RORgamma protein-FITC-DNA binding, fluorescence polarization. AID 1259320. shares compounds with NR1D1 modulator. IC50, µM;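 active = Compounds whose fitted half-maximal concentration for disrupting protein-DNA binding is below 10 micromolar; the record names Rev-erb in its text, so the target is in doubt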
# An asterisk follows results filed as active; i = inactive; . = not tested or not shown.
SMILES,Neddylation inh,NR2E3 ag-1,NR1D1 modulator,PG9 binder,NR2E3 ag-2,Rev-erbA confirm,others
Cc1cccc(N2CCN(c3ccc4cc(S(=O)(=O)N5CCCCC5)ccc4n3)CC2C)c1 (stereo not given),i,0,78*,0,-7,49*,RORg counter=>40
COc1cc2[nH]c(=O)c(C(=O)NCc3ccc(F)cc3)c(O)c2cc1OC,i,.,25*,1,-17,19*,
COc1ccc2nc(SCC(=O)Nc3ccc4sc(C)nc4c3)c(C#N)cc2c1,i,-2,92*,6,-5,123*,RORg counter=>40
Cc1cc(N2CCN(C(=O)Oc3ccc(-c4ccccc4)cc3)CC2)c2ccccc2n1,.,.,5,.,.,.,
COc1cccc(OC)c1C(=O)N1CCN(C(=O)c2ccc(-c3ccccc3)cc2)CC1,i,-2,3,-2,-12,.,
Cc1ccc(NC(=O)CSc2nc3ccccc3nc2N2CCOCC2)c(C)c1,i,1,38*,4,-29,40*,RORg counter=>40
C=CCOc1c(CNc2cccc(C(=O)O)c2)cccc1OC,.,3,0,-1,-154,.,
COc1ccc(N2C(=O)c3[nH]nc(-c4ccccc4)c3C2c2cccc(C(F)(F)F)c2)cc1 (stereo not given),.,.,-3,0,.,.,
COc1ccc(N2CCN(c3oc(-c4ccc(OC)c(OC)c4)nc3C#N)CC2)cc1,i,2,58*,0,-8,-1,
O=C(O)CC(S)C(=O)O (stereo not given),.,.,0,.,.,.,
Cc1ccccc1Cn1cc(NC(=O)CSc2nc3c(c(C(F)(F)F)n2)CCc2ccccc2-3)cn1,i,0,19*,2,-7,9,
COC(=O)c1ccc2nc(NC(=O)C3CCCCC3)sc2c1,i,4,17*,-3,-105,19*,
O=C1NC(c2ccc3c(c2)OCO3)Nc2ccccc21 (stereo not given),.,-1,0,-2,-57,.,
COc1ccc2nc3c(c(-c4ccccc4)c2c1)CCC3,i,1,1,1,-29,.,
O=C(O)CCn1c2c(c3ccccc31)C[C@H](NS(=O)(=O)c1ccc(F)cc1)CC2,.,.,-4,.,.,.,
O=C(c1ccc(Br)cn1)N1CCC(Oc2cccnc2)CC1,.,.,0,.,.,.,
COc1ccc(NC(=O)CSc2nc(-c3ccc(C)cc3)cc(C(F)(F)F)c2C#N)cc1,i,0,24*,1,-17,41*,RORg counter=1.5*
O=C(Nc1ccc(Cl)cc1Cl)O[C@@H]1CC[C@@]23CCCN2C(=O)CCC[C@H]3C1,.,.,3,.,.,.,
Cc1cc(C)nc(NCCCc2ccccc2)n1,i,2,-2,0,-48,.,
COc1ccc(C(=O)Nc2ccc3c(c2)C(=O)N(C)[C@H]2CC[C@H](CC(=O)NCC4CC4)O[C@@H]2CO3)cc1,.,.,30*,.,.,18*,
O=C(CCN1C(=O)c2ccc(Br)cc2C1=O)NC1CCCCC1,i,4,-1,-2,17,.,
Cc1cc2cccc(C)c2nc1SCC(=O)NCC1CCCO1 (stereo not given),i,6,4,-1,-28,.,
CCN(CC)C(=O)CSc1nc2cc3c(cc2c(=O)n1Cc1ccc(OC)cc1)OCO3,i,4,31*,0,-12,38*,RORg counter=i
Cc1ccc(OCC(=O)Nc2ccc(Cl)cc2)c(-n2nc3ccccc3n2)c1,i,3,69*,0,-4,10,
Cc1ccc(OCc2nnc(NC(=O)c3cccnc3)s2)cc1,i,-1,1,3,-20,.,
SMILES,Neddylation inh,NR2E3 ag-1,NR1D1 modulator,PG9 binder,NR2E3 ag-2,Rev-erbA confirm,others
COc1ccc(-c2noc(-c3ccc4c(c3)OCO4)n2)cc1,i,0,35*,0,-64,13,
COc1ccccc1CNC(=O)CSc1nnc2ccc(-c3cccnc3)nn12,i,9,5,0,-8,.,
Cc1ccc(N=Cc2c(O)c3ccccc3oc2=O)c(C)c1,i,-2,46*,1,-19,25*,
CC/C=C(\C(=O)N[C@@H]1C(=O)N2C(C(=O)OCOC(=O)C(C)(C)C)=C(COC(N)=O)CS[C@H]12)c1csc(N)n1,.,.,-4,.,.,.,
CC(C)COC(=O)N(C)C[C@@H]1OCc2cnnn2CCCC(=O)N([C@H](C)CO)C[C@@H]1C,i,.,3,0,-10,.,
CCc1cc2cc3c(cc2nc1SCC(=O)Nc1c[nH]c(=O)[nH]c1=O)OCO3,i,6,187*,1,-6,172*,RORg counter=>40
O=C(CSc1nnc(-c2ccc3c(c2)OCO3)n1-c1ccccc1)c1ccccc1,i,-7,25*,-1,-4,18*,
Cc1ccc(Cn2nc(C)c(NC(=O)CSc3nc4c(c(C(F)(F)F)n3)CCc3ccccc3-4)c2C)cc1,i,-1,45*,-1,-4,29*,
CC(C)C(=O)N1CCN(c2ccccc2NC(=S)NC(=O)Cc2ccccc2)CC1,i,1,17*,0,-49,2,
COc1ccc(Cl)cc1-c1nc(-c2ccncc2)no1,i,2,30*,3,-25,9,
O=C(COc1ccc2ccccc2c1)NNC(=O)Cc1ccccc1,i,-104,35*,-28,-20,29*,
Cc1ccccc1CS(=O)(=O)Cc1ccc(C(=O)Nc2c(C)cccc2C)o1,.,.,-4,.,.,.,
NC(=O)c1nsc(C(=O)N(c2ccccc2F)C(C(=O)NCc2ccccc2)c2ccc(O)cc2)c1N (stereo not given),i,-2,0,-2,32,.,
CN1C(=O)c2cc(NC(=O)Nc3ccc(F)c(F)c3)ccc2OC[C@H]2O[C@@H](CC(=O)O)CC[C@H]21,.,.,0,.,.,.,
CCOC(=O)c1cc2c(nc1NC(=S)NCc1ccccc1)CCCC2,i,8,38*,0,-3,23*,
COc1ccc(Cn2c(-c3ccco3)nc3c(c(=O)c4ccccc4n3C)c2=O)cc1,i,0,-22,4,0,.,
O=C1c2cccc3c([N+](=O)[O-])ccc(c23)C(=O)N1c1ccccn1,i,-2,5,0,5,.,
COCCCNC(=O)C[C@H]1C[C@@]2(C(=O)OC)C(=C[C@H](COCc3ccccc3)O[C@@H]2C)N(Cc2ccc(Cl)cc2Cl)C1=O,.,.,3,.,.,.,
O=C(Nc1ccc(NC(=O)c2ccccc2Cl)c(Cl)c1)c1ccccn1,.,.,2,.,.,.,

# Source: PubChem BioAssay
